The source of these data is ChEMBL document CHEMBL1139414, “Conformationally constrained analogues of diacylglycerol. 29. Cells sort diacylglycerol-lactone chemical zip codes to produce diverse and selective biological activities” (J Med Chem, 2008).

This assay addresses Protein kinase C alpha type (Mus musculus, UniProt P20444). Nature of the assay: Displacement of [3H]PDBu form mouse PKCalpha by scintillation counting. The procedure, abridged:
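Partially purified mouse PKCα; competition with [³H]PDBU. ID50 obtained by fitting a sigmoidal competition curve and converted to Ki = ID50/(1+L/Kd). Pure compounds tested at 6–7 concentrations; crude library compounds at a single 1 μM concentration. Triplicates per concentration, at least three experiments; mean ± SEM.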
For orientation: Displacement assays read how much labelled ligand stays bound in the presence of the test substance.
Usually Ki stands for the dissociation constant of the complex between target and ligand, obtained from inhibition or displacement. Read a high Ki as a looser hold on the target. `CC(C)(C)CC(=O)OCC1(CO)C/C(=C/c2ccccc2C(F)(F)F)C(=O)O1` (racemic) had a Ki of 41.4 nM.
With `O=C1OC(CO)(COC(=O)C(c2ccccc2)c2ccccc2)C/C1=C/c1ccc(Cl)c(F)c1` (racemic), the Ki turned out to be 90.7 nM.
The same measure for `CCCCC(CC)C(=O)OCC1(CO)C/C(=C/c2ccc(Br)cc2)C(=O)O1` (racemic): 8.5 nM.
The same measure for `O=C1OC(CO)(COC(=O)C2CCCCC2)C/C1=C/c1ccc(C(F)(F)F)cc1` (racemic): 31.9 nM; for `CCCC(CCC)C(=O)OCC1(CO)C/C(=C/c2ccccc2C(F)(F)F)C(=O)O1` (racemic): 29.6 nM; for `CCCC(CCC)C(=O)OCC1(CO)C/C(=C/c2cccc(C(F)(F)F)c2)C(=O)O1` (racemic): 15.5 nM.
As to `COc1ccc(C(=O)OCC2(CO)C/C(=C/c3ccc(C(F)(F)F)cc3)C(=O)O2)cc1` (racemic), the Ki came out at 86.5 nM.
Molecule `CC(C)C(=O)OCC1(CO)C/C(=C/c2ccc(Cl)c(F)c2)C(=O)O1` (racemic) came in with a Ki of 87.6 nM.
The same measure for `CC(C)(C)C(=O)OCC1(CO)C/C(=C/c2ccc(-c3ccc(C(F)(F)F)cc3)cc2)C(=O)O1` (racemic): 27.2 nM; for `CCCCC(CC)C(=O)OCC1(CO)C/C(=C/c2ccc(OC(F)(F)F)cc2)C(=O)O1` (racemic): 15.2 nM; for `CC(C)(C)CC(=O)OCC1(CO)C/C(=C/c2ccc(Cl)cc2)C(=O)O1` (racemic): 26.5 nM.
Consider `CCCCCC/C=C1/CC(CO)(COC(=O)c2ccccc2)OC1=O` (racemic), for which affinity was put at a Ki of 98.5 nM.
The same measure for `O=C1OC(CO)(COC(=O)c2ccc(C(F)(F)F)cc2)C/C1=C/c1ccc(C(F)(F)F)cc1` (racemic): 72.4 nM; for `CCCC(CCC)C(=O)OCC1(CO)C/C(=C/c2ccc(OC(F)(F)F)cc2)C(=O)O1` (racemic): 16.4 nM.
With `CC(C)C(=O)OCC1(CO)C/C(=C/c2cccc(C(F)(F)F)c2)C(=O)O1` (racemic) the figure was 70.2 nM.
With `COc1ccc(/C=C2/CC(CO)(COC(=O)C3CCCCC3)OC2=O)cc1` (racemic) the figure was 156 nM; with `CC(C)C(=O)OCC1(CO)C/C(=C/c2ccc(F)c(Cl)c2)C(=O)O1` (centres undefined), 119 nM.
As to `CCCCC(CC)C(=O)OCC1(CO)C/C(=C\c2ccc(F)c(Br)c2)C(=O)O1` (racemic; form 1), the Ki was 6.1 nM.
In turn, `O=C1OC(CO)(COC(=O)C(c2ccccc2)c2ccccc2)C/C1=C/c1ccc(Br)cc1` (racemic) registered a Ki of 58.9 nM. This Ki is about 9.7-fold higher than that of the molecule before.
The same measure for `CC(C)(C)CC(=O)OCC1(CO)C/C(=C/c2ccc(F)cc2)C(=O)O1` (racemic): 108 nM; for `O=C1OC(CO)(COC(=O)c2ccccc2)C/C1=C/c1ccccc1` (racemic): 232 nM; for `CCCCC(CC)C(=O)OCC1(CO)C/C(=C\c2ccc(Cl)cc2)C(=O)O1` (racemic; form 1): 12.7 nM.
The same measure for `CCCCCCC(=O)OCC1(CO)C/C(=C/c2ccc([N+](=O)[O-])cc2)C(=O)O1` (racemic): 93.8 nM; for `CCCCCC/C=C1/CC(CO)(COC(=O)c2ccc(OC)cc2)OC1=O` (racemic): 105 nM; for `CCCCC(/C=C1/CC(CO)(COC(=O)c2ccc([N+](=O)[O-])cc2)OC1=O)CC` (racemic; form 1): 460 nM.
In turn, `CC(C)(C)C(=O)OCC1(CO)C/C(=C\c2ccc(F)c(Cl)c2)C(=O)O1` (racemic; form 2) yielded a Ki of 20.5 nM.
The same measure for `CC(C)C(=O)OCC1(CO)C/C(=C/c2ccc(F)c(Br)c2)C(=O)O1` (racemic): 60.6 nM; for `CC(C)C(=O)OCC1(CO)C/C(=C/c2cc(C(F)(F)F)cc(C(F)(F)F)c2)C(=O)O1` (racemic): 82.8 nM.
Turning to `CCCCC(CC)C(=O)OCC1(CO)C/C(=C/c2ccc(C(F)(F)F)cc2)C(=O)O1` (racemic; form 1), the Ki is 15.5 nM.
The same measure for `CCCCC(CC)C(=O)OCC1(CO)C/C(=C/C2CCCCC2)C(=O)O1` (racemic): 30.2 nM; for `O=C1OC(CO)(COC(=O)c2ccc(C(F)(F)F)cc2)C/C1=C/C1CCCCC1` (racemic): 106 nM.
With `CCCCC(CC)C(=O)OCC1(CO)C/C(=C/c2ccc(C(F)(F)F)cc2)C(=O)O1` (racemic; form 2) the figure was 13.1 nM; with `CN(C)c1ccc(C(=O)OCC2(CO)C/C(=C/c3ccc(C(F)(F)F)cc3)C(=O)O2)cc1` (racemic), 95 nM.
With `CCCCC(/C=C1/CC(CO)(COC(=O)c2ccccc2)OC1=O)CC` (racemic) the figure was 312 nM; with `CC(CC(=O)OCC1(CO)C/C(=C/c2cccc(C(F)(F)F)c2)C(=O)O1)CC(C)(C)C` (racemic; form 2), 41 nM.
`CCCCCC/C=C1/CC(CO)(COC(=O)c2ccc(C)cc2)OC1=O` (racemic): the affinity corresponds to a Ki of 60.2 nM.
With `CN(C)c1ccc(C(=O)OCC2(CO)C/C(=C/c3ccc([N+](=O)[O-])cc3)C(=O)O2)cc1` (racemic) the figure was 1080 nM; with `CC(C)(C)C(=O)OCC1(CO)C/C(=C\c2ccc(Cl)c(F)c2)C(=O)O1` (racemic; form 2), 28.8 nM; with `O=C1OC(CO)(COC(=O)C(c2ccccc2)c2ccccc2)C/C1=C/c1ccc(OC(F)(F)F)cc1` (racemic), 97.6 nM.
With `O=C1OC(CO)(COC(=O)C(c2ccccc2)c2ccccc2)C/C1=C/c1ccc(-c2ccc(C(F)(F)F)cc2)cc1` (racemic) the figure was 111 nM.
With `CCCCCC/C=C1/CC(CO)(COC(=O)c2c(C(C)C)cc(C(C)C)cc2C(C)C)OC1=O` (racemic; form 1) the figure was 2.5 nM.
`CCCCC(CC)C(=O)OCC1(CO)C/C(=C/c2ccc(F)cc2)C(=O)O1` (racemic): affinity was put at a Ki of 15.1 nM.
As to `CC(CC(=O)OCC1(CO)C/C(=C/c2ccc(Cl)c(F)c2)C(=O)O1)CC(C)(C)C` (racemic), the affinity, expressed as Ki, was 38.3 nM.
`O=C1OC(CO)(COC(=O)C(c2ccccc2)c2ccccc2)C/C1=C/c1ccccc1C(F)(F)F` (racemic): the Ki was determined as 133 nM. This Ki lies about 3.5-fold higher than the previous one.
With `CC(CC(=O)OCC1(CO)C/C(=C/c2ccc(-c3ccc(C(F)(F)F)cc3)cc2)C(=O)O1)CC(C)(C)C` (racemic) the figure was 49.7 nM; with `CC(C)(C)CC(=O)OCC1(CO)C/C(=C/c2ccc(OC(F)(F)F)cc2)C(=O)O1` (racemic), 24.6 nM; with `CC(C)(C)C(=O)OCC1(CO)C/C(=C/c2ccc(Cl)c(F)c2)C(=O)O1` (racemic), 36.7 nM.
The same measure for `COc1ccc(C(=O)OCC2(CO)C/C(=C/C3CCCCC3)C(=O)O2)cc1` (racemic): 261 nM.
With `CC(C)(C)C(=O)OCC1(CO)C/C(=C/c2cccc(C(F)(F)F)c2)C(=O)O1` (racemic) the figure was 28.1 nM; with `CN(C)c1ccc(C(=O)OCC2(CO)C/C(=C\c3ccc([N+](=O)[O-])cc3)C(=O)O2)cc1` (racemic; form 2), 362 nM; with `Cc1cc(C)c(C(=O)OCC2(CO)C/C(=C/c3ccc(C(F)(F)F)cc3)C(=O)O2)c(C)c1` (racemic), 25.1 nM.
`COc1ccc(C(=O)OCC2(CO)C/C(=C\c3ccc(N(C)C)cc3)C(=O)O2)cc1` (racemic; form 1): affinity was put at a Ki of 103 nM.
For the molecule `CC(C)(C)CC(=O)OCC1(CO)C/C(=C/c2ccc(F)c(Cl)c2)C(=O)O1` (racemic), the affinity, expressed as Ki, was 26.4 nM.
Turning to `O=C1OC(CO)(COC(=O)C2CCCCC2)C/C1=C/c1ccc([N+](=O)[O-])cc1` (racemic), the Ki turned out to be 105 nM.
With `O=C1OC(CO)(COC(=O)C(c2ccccc2)c2ccccc2)C/C1=C/c1ccc(C(F)(F)F)cc1` (racemic) the figure was 52.4 nM.
With `CCCCC(/C=C1/CC(CO)(COC(=O)C(CC)CCCC)OC1=O)CC` (racemic) the figure was 62.7 nM; with `CC(C)C(=O)OCC1(CO)C/C(=C/c2ccc(-c3ccc(C(F)(F)F)cc3)cc2)C(=O)O1` (racemic), 34.8 nM; with `O=C1OC(CO)(COC(=O)C(c2ccccc2)c2ccccc2)C/C1=C/c1ccc(Cl)cc1` (racemic), 73.4 nM.
The same measure for `CCC(C(=O)OCC1(CO)C/C(=C/c2ccc(Br)cc2)C(=O)O1)c1ccccc1` (racemic): 33 nM.
Take `CCCCC(CC)C(=O)OCC1(CO)C/C(=C/c2cccc(C(F)(F)F)c2)C(=O)O1` (racemic): the affinity, expressed as Ki, was 9.4 nM.
The same measure for `CN(C)c1ccc(C(=O)OCC2(CO)C/C(=C/C3CCCCC3)C(=O)O2)cc1` (racemic): 305 nM; for `CC(C)(C)CC(=O)OCC1(CO)C/C(=C/c2ccc(F)c(Br)c2)C(=O)O1` (racemic): 19.3 nM.
The same measure for `O=C1OC(CO)(COC(=O)C(c2ccccc2)c2ccccc2)C/C1=C/c1cccc(C(F)(F)F)c1` (racemic): 61.9 nM; for `CC(C)(C)CC(=O)OCC1(CO)C/C(=C/c2cccc(C(F)(F)F)c2)C(=O)O1` (racemic): 23.2 nM.
With `CCCCC(CC)C(=O)OCC1(CO)C/C(=C\c2ccc(N(C)C)cc2)C(=O)O1` (racemic; form 1) the figure was 12.9 nM.
`CC(C)C(=O)OCC1(CO)C/C(=C/c2ccccc2C(F)(F)F)C(=O)O1` (racemic; form 1): the affinity corresponds to a Ki of 310 nM.
As for `CCC(C(=O)OCC1(CO)C/C(=C/c2ccc(F)cc2)C(=O)O1)c1ccccc1` (racemic), the Ki turned out to be 84.3 nM. Against the preceding molecule, the Ki is about 3.7-fold lower.
The same measure for `COc1ccc(/C=C2\CC(CO)(COC(=O)c3ccc(OC)cc3)OC2=O)cc1` (racemic; form 2): 332 nM.
With `Cc1ccc(C(=O)OCC2(CO)C/C(=C/c3ccc([N+](=O)[O-])cc3)C(=O)O2)cc1` (racemic) the figure was 212 nM.
With `Cc1ccc(C(=O)OCC2(CO)C/C(=C/c3ccc(C(F)(F)F)cc3)C(=O)O2)cc1` (racemic), the Ki is 53 nM.
As for `CC(C)(C)C(=O)OCC1(CO)C/C(=C\c2ccc(Cl)c(F)c2)C(=O)O1` (racemic; form 1), the Ki is 7.9 nM.
`CCCCC(CC)C(=O)OCC1(CO)C/C(=C/c2cc(C(F)(F)F)cc(C(F)(F)F)c2)C(=O)O1` (racemic) returned a Ki of 17.3 nM.
With `CC(CC(=O)OCC1(CO)C/C(=C/c2ccc(F)c(Br)c2)C(=O)O1)CC(C)(C)C` (racemic) the figure was 17.4 nM; with `CCC(C(=O)OCC1(CO)C/C(=C/c2cccc(C(F)(F)F)c2)C(=O)O1)c1ccccc1` (racemic), 30.2 nM.
